“And” between values parts separate entries of the source, which are not always exact repeats. Identical values can stand only once.
Experiments:
Cannabinoid receptor 2 [1] = target: T1, Cannabinoid receptor 2 (Homo sapiens, UniProt P34972); test: Agonist activity at human CB2 receptor expressed in CHOK1 cells assessed as inhibition of forskolin-induced cAMP production treated 15 mins before forskolin challenge measured after 1 hr by HTRF assay; assay type: functional, cell-based, CHO-K1
Method in brief: (§1)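 CHO-K1 cells (1000 per well) expressing human or rat CB1 or CB2 were preincubated with compound for 15 min at room temperature. Forskolin was then added at its EC70 for 30 min at room temperature. cAMP was detected by HTRF (d2-cAMP plus anti-cAMP cryptate) after a final 1 h incubation at room temperature. Values are reported as IC50 with % Emax.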

Cannabinoid receptor 1 [2] = target: T2, Cannabinoid receptor 1 (Homo sapiens, UniProt P21554); test: Agonist activity at human CB1 receptor expressed in CHOK1 cells assessed as inhibition of forskolin-induced cAMP production treated 15 mins before forskolin challenge measured after 1 hr by HTRF assay; assay type: functional, cell-based, CHO-K1; method in brief: as §1
Cannabinoid receptor 1 [3] = target: T2, Cannabinoid receptor 1; test: Agonist activity at human CB1 receptor expressed in CHOK1 cells assessed as inhibition of forskolin-induced cAMP production treated 15 mins before forskolin challenge measured after 1 hr by HTRF assay relative to control; assay type: functional, cell-based; conditions: CHO-K1
Method in brief: (§2)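 CHO-K1 cells (1000 per well) expressing human or rat CB1 or CB2 were preincubated with compound at room temperature for 15 min. Forskolin at EC70 was then added for a further 30 min at room temperature. cAMP was read by HTRF (d2-cAMP plus anti-cAMP-cryptate, final 1 h at room temperature). IC50 and % Emax were reported.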

Cannabinoid receptor 2 [4] = target: T1, Cannabinoid receptor 2; test: Agonist activity at human CB2 receptor expressed in CHOK1 cells assessed as inhibition of forskolin-induced cAMP production treated 15 mins before forskolin challenge measured after 1 hr by HTRF assay relative to control; assay type: functional, cell-based; conditions: CHO-K1; method in brief: as §2

T1 sequence (P34972 whole entry): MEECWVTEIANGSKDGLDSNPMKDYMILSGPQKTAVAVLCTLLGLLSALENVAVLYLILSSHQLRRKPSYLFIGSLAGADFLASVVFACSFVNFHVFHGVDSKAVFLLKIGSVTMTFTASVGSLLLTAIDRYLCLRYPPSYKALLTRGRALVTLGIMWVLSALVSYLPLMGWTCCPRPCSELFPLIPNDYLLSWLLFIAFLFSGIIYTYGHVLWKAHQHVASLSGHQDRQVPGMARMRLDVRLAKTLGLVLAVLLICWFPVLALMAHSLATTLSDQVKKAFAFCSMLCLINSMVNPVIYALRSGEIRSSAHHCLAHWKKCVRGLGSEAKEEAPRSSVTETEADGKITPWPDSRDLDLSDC
T2 sequence (P21554 whole entry): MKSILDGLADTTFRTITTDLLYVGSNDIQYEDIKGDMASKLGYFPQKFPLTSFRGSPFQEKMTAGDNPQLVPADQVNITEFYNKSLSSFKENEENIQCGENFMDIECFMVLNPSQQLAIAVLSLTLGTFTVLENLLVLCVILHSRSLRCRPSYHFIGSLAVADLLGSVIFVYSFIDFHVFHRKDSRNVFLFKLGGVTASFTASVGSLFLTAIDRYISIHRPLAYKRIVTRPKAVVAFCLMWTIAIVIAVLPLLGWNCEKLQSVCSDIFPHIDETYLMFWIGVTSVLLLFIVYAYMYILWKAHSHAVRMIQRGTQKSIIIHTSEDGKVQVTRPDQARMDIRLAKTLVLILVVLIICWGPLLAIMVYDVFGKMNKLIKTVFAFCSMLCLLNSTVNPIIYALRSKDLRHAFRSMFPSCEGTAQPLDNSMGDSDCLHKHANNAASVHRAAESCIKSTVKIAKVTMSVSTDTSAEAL

SMILES | IC50 (Cannabinoid receptor 2 [1]) | IC50 (Cannabinoid receptor 1 [2]) [nM] | Emax (Cannabinoid receptor 1 [3]) | Emax (Cannabinoid receptor 2 [4])
O=C(c1ccc2ccccc2n1)N1CC[C@](O)(c2ccccc2)[C@H]2CCCC[C@@H]21 | 41 nM | 2020 | 84% | 98%
O=C(c1cccc2[nH]ccc12)N1CC[C@](O)(c2ccccc2)[C@H]2CCCC[C@@H]21 | 22 nM | > 17000 | 31% | 94%
O=C(c1cc(-c2ccccc2F)n[nH]1)N1CC[C@](O)(c2ccccc2)[C@H]2CCCC[C@@H]21 | 1290 nM | > 17000 | – | –
CN1CCC(C(=O)N2CC[C@](O)(c3ccccc3)[C@H]3CCCC[C@@H]32)C1 (stereo not given in full) | > 17000 nM | > 17000 | 34% | 34%
O=C(c1ccc2ccccc2n1)N1CC[C@](O)(c2ccccc2)[C@H]2CCCC[C@H]21 | 0.82 nM | 188 | 98% | 98%
CS(=O)(=O)c1ccc([C@@]2(O)CCN(C(=O)c3ccccc3)[C@H]3CCCC[C@@H]32)cc1 | 106 nM | – | – | 56%
COc1ccc([C@@]2(O)CCN(C(=O)c3ccccc3)[C@H]3CCCC[C@@H]32)cc1 | 358 nM | – | – | 66%
O=C(c1ccccc1)N1CC[C@](O)(c2cccc(Cl)c2)[C@H]2CCCC[C@@H]21 | 493 nM | – | – | 69%
N#Cc1cccc([C@@]2(O)CCN(C(=O)c3ccccc3)[C@H]3CCCC[C@@H]32)c1 | 1050 nM | – | – | 85%
CS(=O)(=O)c1cccc([C@@]2(O)CCN(C(=O)c3ccccc3)[C@H]3CCCC[C@@H]32)c1 | 338 nM | – | – | 52%
O=C(c1ccccc1)N1CC[C@](O)(c2cccc(C(F)(F)F)c2)[C@H]2CCCC[C@@H]21 | 810 nM | – | – | -16%
O=C(c1ccccc1)N1CC[C@](O)(c2ccccn2)[C@H]2CCCC[C@@H]21 | 1360 nM | – | – | 65%
O=C(c1cccc2[nH]ncc12)N1CCC(O)(c2ccccc2)[C@@H]2CCCC[C@@H]21 (stereo not given in full) [listing 1 of 2 here] | 4.9 nM | 4250 | – | –
O=C(c1cc(-c2ccccc2F)[nH]n1)N1CC[C@](O)(c2ccccc2)[C@H]2CCCC[C@@H]21 | – | – | 56% | 81%
O=C(c1cccc2[nH]ncc12)N1CCC(O)(c2ccccc2)[C@@H]2CCCC[C@@H]21 (stereo not given in full) [listing 2 of 2 here] | – | – | 95% | 100%
CN1CCCCC1C(=O)N1CC[C@@](O)(c2ccccc2)[C@@H]2CCCC[C@@H]21 (mixture of isomers) | 56 nM | > 17000 | – | 100%
O=C(C1CNCCN1)N1CC[C@@](O)(c2ccccc2)[C@@H]2CCCC[C@@H]21 (mixture of isomers) | 62 nM | > 17000 | – | 91%
CN1CC(C(=O)N2CC[C@@](O)(c3ccccc3)[C@@H]3CCCC[C@@H]32)CCC1=O (mixture of isomers) | 135 nM | > 17000 | – | 99%
O=C1CC(C(=O)N2CC[C@@](O)(c3ccccc3)[C@@H]3CCCC[C@@H]32)CN1 (mixture of isomers) | 3470 nM | > 17000 | – | 89%
O=C1CCC(C(=O)N2CC[C@@](O)(c3ccccc3)[C@@H]3CCCC[C@@H]32)N1 (mixture of isomers) | 193 nM | > 17000 | – | 102%
O=C(c1ccc(OCC(F)(F)F)nc1)N1CC[C@@](O)(c2ccccc2)[C@@H]2CCCC[C@@H]21 (racemic) | 16 nM | > 17000 | – | 100%
CN1CCC(C(=O)N2CC[C@@](O)(c3ccccc3)[C@@H]3CCCC[C@@H]32)CC1 (racemic) | 395 nM | > 17000 | – | 98%
O=C([C@@H]1C[C@@H](O)CCN1)N1CC[C@@](O)(c2ccccc2)[C@@H]2CCCC[C@@H]21 (racemic) | 2180 nM | > 17000 | – | 87%
O=C(c1ncccn1)N1CC[C@@](O)(c2ccccc2)[C@@H]2CCCC[C@@H]21 (racemic) | 29 nM | > 17000 | – | 101%
O=C(c1cn(CC(F)(F)F)cn1)N1CC[C@@](O)(c2ccccc2)[C@@H]2CCCC[C@@H]21 (racemic) | 26 nM | > 17000 | – | 104%
O=C(c1cccc2[nH]ncc12)N1CCC(O)(c2ccccc2)[C@@H]2CCCC[C@@H]21 (single isomer, unassigned) [listing 1 of 2 here] | 1.6 nM | > 17000 | – | –
O=C(c1cccc2[nH]ncc12)N1CCC(O)(c2ccccc2)[C@@H]2CCCC[C@@H]21 (single isomer, unassigned) [listing 2 of 2 here] | – | – | 28% | 100%

Next, values leading:

IC50 (Cannabinoid receptor 2 [1]) | IC50 (Cannabinoid receptor 1 [2]) [nM] | Emax (Cannabinoid receptor 1 [3]) | Emax (Cannabinoid receptor 2 [4]) | SMILES
5220 nM and 597 nM | > 17000 | – | – | O=C(c1csc(-c2ccncc2)n1)N1CCC(O)(c2ccccc2)[C@@H]2CCCC[C@@H]21 (stereo not given in full) [listing 1 of 2 here]
45 nM | > 17000 | 14% | 99% | O=C(c1ccccc1)N1CC[C@](O)(c2ccccc2)[C@H]2CCCC[C@@H]21
24 nM | 963 | 72% | 90% | O=C(c1ccc(Cl)cc1)N1CC[C@](O)(c2ccccc2)[C@H]2CCCC[C@@H]21
4.2 nM | 4540 | 76% | 100% | O=C(c1ccccc1)N1CC[C@](O)(c2ccccc2)[C@H]2CCCC[C@H]21
0.14 nM | 312 | 79% | 90% | O=C(c1ccc(Cl)cc1)N1CC[C@](O)(c2ccccc2)[C@H]2CCCC[C@H]21
938 nM | – | – | 86% | O=C(c1ccccc1)N1CC[C@](O)(c2cccnc2)[C@H]2CCCC[C@@H]21
155 nM | – | – | 88% | O=C(c1ccccc1)N1CC[C@](O)(c2ccc(Cl)cc2)[C@H]2CCCC[C@@H]21
– | – | 10% and 3% | 77% and 89% | O=C(c1csc(-c2ccncc2)n1)N1CCC(O)(c2ccccc2)[C@@H]2CCCC[C@@H]21 (stereo not given in full) [listing 2 of 2 here]
11 nM | > 17000 | – | 102% | O=C(c1ccon1)N1CC[C@@](O)(c2ccccc2)[C@@H]2CCCC[C@@H]21 (racemic)
6.3 nM | > 17000 | – | 99% | O=C(c1ccncc1F)N1CC[C@@](O)(c2ccccc2)[C@@H]2CCCC[C@@H]21 (racemic)
124 nM | > 17000 | – | 100% | Cn1ccnc1C(=O)N1CC[C@@](O)(c2ccccc2)[C@@H]2CCCC[C@@H]21 (racemic)
6.1 nM | > 17000 | – | 99% | Cc1cccc(C(=O)N2CC[C@@](O)(c3ccccc3)[C@@H]3CCCC[C@@H]32)n1 (racemic)
282 nM | > 17000 | – | 101% | O=C(c1nnc[nH]1)N1CC[C@@](O)(c2ccccc2)[C@@H]2CCCC[C@@H]21 (racemic)
12 nM | > 17000 | – | 96% | O=C(c1ccc(C2CC2)nc1)N1CC[C@@](O)(c2ccccc2)[C@@H]2CCCC[C@@H]21 (racemic)
41 nM | > 17000 | – | 101% | O=C(c1cscn1)N1CC[C@@](O)(c2ccccc2)[C@@H]2CCCC[C@@H]21 (racemic)
12 nM | > 17000 | – | 96% | O=C(c1ccc(C(F)(F)F)nc1)N1CC[C@@](O)(c2ccccc2)[C@@H]2CCCC[C@@H]21 (racemic)
140 nM | > 17000 | – | 103% | O=C(c1ccncn1)N1CC[C@@](O)(c2ccccc2)[C@@H]2CCCC[C@@H]21 (racemic)
– | – | – | 99% | Cc1ccc(C(=O)N2CC[C@@](O)(c3ccccc3)[C@@H]3CCCC[C@@H]32)cn1 (racemic)
0.55 nM | > 17000 | – | – | O=C(c1csc(-c2ccncc2)n1)N1CCC(O)(c2ccccc2)[C@@H]2CCCC[C@@H]21 (single isomer, unassigned; form 1) [listing 1 of 2 here]
– | – | 12% | 100% | O=C(c1csc(-c2ccncc2)n1)N1CCC(O)(c2ccccc2)[C@@H]2CCCC[C@@H]21 (single isomer, unassigned; form 1) [listing 2 of 2 here]
7.9 nM | > 17000 | – | – | O=C(c1csc(-c2ccncc2)n1)N1CCC(O)(c2ccccc2)[C@@H]2CCCC[C@@H]21 (single isomer, unassigned; form 2) [listing 1 of 2 here]
– | – | 18% | 98% | O=C(c1csc(-c2ccncc2)n1)N1CCC(O)(c2ccccc2)[C@@H]2CCCC[C@@H]21 (single isomer, unassigned; form 2) [listing 2 of 2 here]
388 nM | > 17000 | – | – | O=C(c1csc(-c2ccncc2)n1)N1CCC(O)(c2ccccc2)[C@@H]2CCCC[C@@H]21 (single isomer, unassigned; form 3) [listing 1 of 2 here]
– | – | 51% | 97% | O=C(c1csc(-c2ccncc2)n1)N1CCC(O)(c2ccccc2)[C@@H]2CCCC[C@@H]21 (single isomer, unassigned; form 3) [listing 2 of 2 here]
> 17000 nM | 930 | – | – | O=C(c1csc(-c2ccncc2)n1)N1CCC(O)(c2ccccc2)[C@@H]2CCCC[C@@H]21 (single isomer, unassigned; form 4) [listing 1 of 2 here]
– | – | 46% | 19% | O=C(c1csc(-c2ccncc2)n1)N1CCC(O)(c2ccccc2)[C@@H]2CCCC[C@@H]21 (single isomer, unassigned; form 4) [listing 2 of 2 here]
